Reference: ChEMBL document CHEMBL1131117, “Pyrimidine thioethers: a novel class of HIV-1 reverse transcriptase inhibitors with activity against BHAP-resistant HIV” (J Med Chem, 1998)

Assays:
[1] = tested on: Human immunodeficiency virus type 1 reverse transcriptase (Human immunodeficiency virus 1), Q72547 [P236L]; test: Inhibitory activity against HIV-1 reverse transcriptase (P236L) at 10 uM dose
Method in brief: (§1)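 Recombinant HIV-1 RT homodimers (wild type or P236L mutant) were tested with compound at a single 10 µM concentration and reported as % inhibition. Reactions ran at 28 °C for 10 min and were stopped with 10% trichloroacetic acid. Acid-precipitated product was collected on glass fibre filters and counted for radioactivity.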

[2] = molecular target: T1, Human immunodeficiency virus type 1 reverse transcriptase (Human immunodeficiency virus 1, UniProt Q72547); test: Inhibition of HIV-1 reverse transcriptase (wild type)
Method in brief: (§2)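 Wild-type HIV-1 RT homodimer run at 28 °C for 10 min. The reaction is stopped with 10% (v/v) trichloroacetic acid, and the acid-precipitated product is collected on glass fiber filters and counted for radioactivity. Compounds are screened as % inhibition at 10 µM, and IC50 values are determined from eight drug concentrations.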

[3] = molecular target: Human immunodeficiency virus type 1 reverse transcriptase (Human immunodeficiency virus 1) (UniProt Q72547); test: Inhibitory activity against HIV-1 reverse transcriptase (wild type) at 10 uM dose; method in brief: as §1
[4] = molecular target: Human immunodeficiency virus type 1 reverse transcriptase (Human immunodeficiency virus 1, UniProt Q72547, P236L); test: Inhibition of HIV-1 reverse transcriptase (P236L)
Method in brief: (§3)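 HIV-1 RT homodimers (wild type or P236L) were assayed by radiolabel incorporation at 28 °C for 10 min and stopped with 10% trichloroacetic acid. Acid-insoluble product was filter-captured and counted. IC50 was derived from inhibition measured at eight drug concentrations.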

[5] = tested on: Human immunodeficiency virus type 1 reverse transcriptase (Human immunodeficiency virus 1), Q72547 [P236L]; test: inhibitory activity against HIV-1 reverse transcriptase (P236L) at 10 uM dose (IC50 determined in 8 drug concentrations); method in brief: as §3
[6] = tested on: MT4; test: concentration of drug that inhibited p24 production by 90% in infected MT-4 cells against HIV-1MF-DLV; assay type: functional; conditions: Homo sapiens
[7] = molecular target: Human immunodeficiency virus type 1 reverse transcriptase (Human immunodeficiency virus 1) (UniProt Q72547); test: inhibitory activity against HIV-1 reverse transcriptase (wild type) at 10 uM dose (IC50 determined in 8 drug concentrations); method in brief: as §3
[8] = tested on: MT4; test: concentration of drug that inhibited p24 production by 90% in infected MT-4 cells against HIV-1-WT; assay type: functional; conditions: Homo sapiens
[9] = molecular target: T1, Human immunodeficiency virus type 1 reverse transcriptase; test: inhibitory activity against HIV-1 reverse transcriptase (wild type; method in brief: as §2
[10] = tested on: MT4; test: Concentration of drug that inhibited p24 production by 90% in infected MT-4 cells against HIV-1MF-DLV; assay type: functional; conditions: Homo sapiens
[11] = tested on: MT4; test: Concentration of drug that inhibited p24 production by 90% in infected MT-4 cells against HIV-1-WT; assay type: functional; conditions: Homo sapiens
[12] = molecular target: Human immunodeficiency virus type 1 reverse transcriptase (Human immunodeficiency virus 1) (UniProt Q72547); test: inhibitory activity against HIV-1 reverse transcriptase (wild type) at 10 uM dose; method in brief: as §1

| SMILES | inhibition [1] | inhibition [3] | further results |
| --- | --- | --- | --- |
| Nc1cc(Cl)nc(S(=O)(=O)Cc2cccc(Br)c2)n1 | 14% |  |  |
| COC(=O)c1cccc(CSc2nc(N)cc(Cl)n2)c1 | 94% | 93% | IC50 [2]: 0.33 µM; IC50 [4]: 0.23 µM |
| Nc1cc(O)nc(SCc2ccc3ccccc3c2)n1 | 4% | 10% |  |
| Nc1cc(Cl)nc(SCc2ccc3ccccc3c2)n1 |  |  | inhibition [5]: 96%; IC90 [6]: 2.76 µM; inhibition [7]: 87%; IC50 [2]: 0.46 µM; IC50 [4]: 0.15 µM; IC90 [8]: 0.22 µM |
| Nc1cc(Cl)nc(OCc2ccccc2)n1 | 44% | 1% |  |
| CCNC(=O)/C=C/CSc1nc(N)cc(Cl)n1 | 55% | 40% |  |
| Clc1cc(N2CCCC2)nc(SCc2ccccc2)n1 | 41% | 35% |  |
| Nc1cc(Cl)nc(SCc2cccc(Cl)c2)n1 | 65% |  |  |
| CC(C)(C)c1ccc(CSc2nc(N)cc(Cl)n2)cc1 | 56% | 37% |  |
| COC(=O)/C=C/CSc1nc(N)cc(Cl)n1 | 93% | 78% | IC50 [2]: 5.25 µM; IC50 [4]: 0.93 µM |
| CN(C)C(=O)/C=C/CSc1nc(N)cc(Cl)n1 |  |  | inhibition [5]: 99%; IC90 [6]: 0.74 µM; inhibition [7]: 99%; IC50 [2]: 0.2 µM; IC50 [4]: 0.07 µM; IC90 [8]: 0.09 µM |
| C/C=C/CSc1nc(N)cc(Cl)n1 | 47% | 5% |  |
| Nc1cc(Cl)nc(SCc2cccc(F)c2)n1 | 79% |  |  |
| Cc1ccc(CSc2nc(N)cc(Cl)n2)cc1 | 5% | 3% |  |
| Nc1cc(Cl)nc(SCc2cccc(Br)c2)n1 | 97% | 94% | IC90 [6]: 4.52 µM; IC50 [2]: 0.76 µM; IC50 [4]: 0.14 µM; IC90 [8]: 0.35 µM |
| Nc1cc(Cl)nc(SCc2cccc(C(F)(F)F)c2)n1 | 91% | 80% |  |
| Nc1cc(Cl)nc(SCc2ccc3c(c2)OCO3)n1 | 95% | 82% |  |
| CCOC(=O)c1cc(N)nc(SCc2ccc3ccccc3c2)n1 | 24% | 17% |  |
| Nc1cc(Cl)nc([S+]([O-])Cc2cccc(Br)c2)n1 (stereo not given) | 40% |  |  |
| Nc1cc(Cl)nc(SCc2cccc3ccccc23)n1 | 96% | 89% |  |
| CCCCCCCCCSc1nc(N)cc(Cl)n1 | 0% | 0% |  |
| CCOC(=O)CCSc1nc(N)cc(Cl)n1 | 7% | 11% |  |

| SMILES | inhibition [1] | inhibition [3] | further results |
| --- | --- | --- | --- |
| Nc1cc(Cl)nc(SCC2CCCCC2)n1 | 13% | 37% |  |
| Nc1cc(Cl)nc(SCC(=O)O)n1 | 0% | 0% |  |
| Nc1cc(Cl)nc(SCCc2ccccc2)n1 | 12% | 33% |  |
| CC(=O)Nc1cc(Cl)nc(SCc2ccc3ccccc3c2)n1 | 53% | 30% |  |
| Clc1ccnc(SCc2ccc3ccccc3c2)n1 | 86% | 61% |  |
| Nc1cc(Cl)nc(SC/C=C/c2ccccc2)n1 | 98% | 96% | IC90 [6]: 5.05 µM; IC50 [2]: 0.19 µM; IC50 [4]: 0.07 µM; IC90 [8]: 0.15 µM |
| Nc1cc(Cl)nc(SCc2cc3c(cc2Cl)OCO3)n1 | 99% | 98% | IC50 [9]: 0.085 µM; IC50 [4]: 0.016 µM |
| NNc1cc(Cl)nc(SCc2ccccc2)n1 | 31% |  |  |
| CCN(CC)C(=O)CSc1nc(N)cc(Cl)n1 | 14% | 14% |  |
| N#Cc1cc(N)nc(SCc2ccc3ccccc3c2)n1 | 93% | 84% |  |
| Nc1cc(Cl)nc(CCc2ccc3ccccc3c2)n1 | 12% |  |  |
| Nc1cc(Cl)nc(SCc2ccc(-c3ccccc3)cc2)n1 | 20% | 8% |  |
| Nc1cc(Cl)nc(SCC2=Cc3ccccc3CC2)n1 | 87% | 71% |  |
| Nc1cc(N2CCCC2)nc(SCc2ccccc2)n1 | 0% | 3% |  |
| COc1cccc(CSc2nc(N)cc(Cl)n2)c1 | 97% | 70% | IC90 [10]: 3.21 µM; IC50 [2]: 0.98 µM; IC90 [11]: 0.27 µM; IC50 [4]: 0.16 µM |
| Cc1cc(N)nc(SCc2ccccc2)n1 | 4% | 0% |  |
| CCCNc1cc(Cl)nc(SCc2ccccc2)n1 | 30% | 14% |  |
| CC1(C)CCC(C)(C)c2cc(CSc3nc(N)cc(Cl)n3)ccc21 | 23% | 7% |  |
| Nc1cc(Cl)nc(OCc2cccc3ccccc23)n1 | 67% | 2% |  |
| Nc1cc(Cl)nc(SCc2cc(Cl)cc(Cl)c2)n1 | 65% |  |  |
| Nc1cc(Cl)nc([S+]([O-])Cc2ccc3ccccc3c2)n1 (stereo not given) | 75% | 45% |  |
| Nc1cc(Cl)nc(SCC2=CCCc3ccccc32)n1 | 88% | 47% | IC50 [2]: 16 µM; IC50 [4]: 0.6 µM |

| SMILES | inhibition [1] | inhibition [3] | further results |
| --- | --- | --- | --- |
| OCCCNc1cc(Cl)nc(SCc2ccccc2)n1 | 3% | 17% |  |
| COC(=O)c1ccc(CSc2nc(N)cc(Cl)n2)cc1 | 15% | 6% |  |
| Clc1cc(Cl)nc(SCc2ccccc2)n1 | 25% | 19% |  |
| Nc1ccnc(SCc2ccc3ccccc3c2)n1 | 71% |  | inhibition [12]: 50% |
| CCN(CC)C(=O)/C=C/CSc1nc(N)cc(Cl)n1 |  |  | inhibition [5]: 99%; IC90 [6]: 0.11 µM; inhibition [7]: 98%; IC50 [2]: 0.06 µM; IC50 [4]: 0.05 µM; IC90 [8]: 0.02 µM |
| Cc1ccccc1CSc1nc(N)cc(Cl)n1 | 0% | 2% |  |
| Nc1cc(Cl)nc(SCc2cccc(I)c2)n1 | 89% |  |  |
| COc1ccc(CSc2nc(N)cc(Cl)n2)cc1 | 63% | 25% |  |
| Nc1cc(C(F)(F)F)nc(SCc2ccc3ccccc3c2)n1 | 94% | 94% | IC50 [2]: 0.29 µM; IC50 [4]: 0.43 µM |
| Clc1cc(N2CCCCC2)nc(SCc2ccccc2)n1 | 47% | 47% |  |
| Nc1cc(Cl)nc(NCc2ccc3ccccc3c2)n1 | 17% | 9% |  |
| Cc1cccc(COc2nc(N)cc(Cl)n2)c1 | 72% | 25% |  |
| Clc1cc(-c2ccccc2)nc(SCc2ccc3ccccc3c2)n1 | 5% |  |  |
| Nc1cc(Cl)nc(OCc2ccc3ccccc3c2)n1 | 80% | 63% |  |
| Cc1cccc(CSc2nc(N)cc(Cl)n2)c1 |  |  | inhibition [5]: 98%; IC90 [6]: 1.76 µM; inhibition [7]: 96%; IC50 [2]: 0.28 µM; IC50 [4]: 0.05 µM; IC90 [8]: 0.11 µM |
| Clc1cc(NC2CCCCC2)nc(SCc2ccccc2)n1 | 6% | 26% |  |
| Clc1cc(-n2ccnc2)nc(SCc2ccc3ccccc3c2)n1 | 17% | 12% |  |
| Nc1cc(Cl)nc(SCc2cc(Br)cc(Br)c2)n1 | 73% |  |  |
| Nc1cc(Cl)nc(SCc2ccc(Cl)c(Cl)c2)n1 | 94% | 80% | IC50 [2]: 0.49 µM; IC50 [4]: 0.062 µM |
| Nc1cc(Cl)nc(SCc2ccccc2)n1 |  |  | IC50 [2]: 6.66 µM; IC50 [4]: 1.47 µM |
| Clc1cc(Cl)nc(SCc2ccc3ccccc3c2)n1 | 23% | 0% |  |
